Test results: ChEMBL document CHEMBL5661968, “Antitumor activity of ZSTK474, a new phosphatidylinositol 3-kinase inhibitor” (J Natl Cancer Inst, 2006)
Calls of active or inactive are those of the source. The calls are words filed in the database; no cut-off is given here.

Assays:
[1] = biological target: Forkhead box protein O3 (Homo sapiens) (UniProt O43524); assay: Inhibition of FKHRL1 phosphorylation in Thr-32 residue human A549 cells measured after 3 hrs by immunoblotting analysis; type: cell-based; conditions: dose <= 2.0 µM
Sequence of Forkhead box protein O3 (Homo sapiens) (O43524 whole entry): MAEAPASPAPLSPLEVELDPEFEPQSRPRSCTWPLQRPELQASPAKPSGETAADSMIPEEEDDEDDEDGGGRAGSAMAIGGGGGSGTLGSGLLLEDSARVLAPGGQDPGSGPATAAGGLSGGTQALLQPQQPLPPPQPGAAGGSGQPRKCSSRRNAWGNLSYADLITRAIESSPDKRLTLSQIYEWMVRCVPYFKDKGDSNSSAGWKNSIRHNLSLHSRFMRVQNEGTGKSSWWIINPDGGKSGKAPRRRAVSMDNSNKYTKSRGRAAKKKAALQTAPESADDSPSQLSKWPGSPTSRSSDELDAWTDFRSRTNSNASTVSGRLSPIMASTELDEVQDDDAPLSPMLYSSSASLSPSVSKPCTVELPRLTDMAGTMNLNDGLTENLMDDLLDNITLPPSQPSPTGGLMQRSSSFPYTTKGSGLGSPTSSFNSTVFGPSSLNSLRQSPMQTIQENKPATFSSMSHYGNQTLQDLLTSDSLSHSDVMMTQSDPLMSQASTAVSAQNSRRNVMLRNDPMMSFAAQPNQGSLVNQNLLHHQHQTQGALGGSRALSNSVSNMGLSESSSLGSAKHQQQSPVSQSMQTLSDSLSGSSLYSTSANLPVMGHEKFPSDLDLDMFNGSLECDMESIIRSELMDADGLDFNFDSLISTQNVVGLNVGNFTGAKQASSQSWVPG
Procedure, shortened: (§1)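 A549 cells treated over 0 to 2.0 μM; lysed in 10 mM Tris–HCl pH 7.4, 50 mM NaCl, NaF, pyrophosphate, vanadate, EDTA, protease inhibitors, 0.5% NP-40, 0.1% SDS; proteins resolved by SDS-PAGE, blotted to PVDF, probed with phospho-specific antibodies, HRP secondary, ECL detection.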

DMS-114 = assay: Growth inhibition of human DMS-114 cells measured after 48 hrs by sulforhodamine B assay; type: functional
Procedure, shortened: (§2)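 JFCR39 panel lines were grown in RPMI 1640 with 5% FBS, penicillin and streptomycin at 37 °C in 5% CO2. After 48 h of drug exposure, total cellular protein was measured by sulforhodamine B staining. GI50 was calculated by a previously described method.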

OVCAR-5 = assay: Growth inhibition of human OVCAR-5 cells measured after 48 hrs by sulforhodamine B assay; type: functional; procedure, shortened: as §2
SF-539 = assay: Growth inhibition of human SF-539 cells measured after 48 hrs by sulforhodamine B assay; type: functional; procedure, shortened: as §2
MDA-MB-231 = assay: Growth inhibition of human MDA-MB-231 cells measured after 48 hrs by sulforhodamine B assay; type: functional; procedure, shortened: as §2
A549 [2] = assay: Reversible inhibition of PI3K in human A549 cell lysate at 1 uM preincubated with compound for 5 mins followed by [gamma-32p]-ATP addition measured after 20 mins by immunoprecipitation based liquid scintillation spectroscopic analysis; type: subcellular; conditions: time 25.0 min
Procedure, shortened: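 Anti-p85 immunoprecipitates from A549 lysate treated 5 min with 1 μM compound, then split: one aliquot washed four times in 100 mM NaCl, 20 mM Tris pH 7.5 to remove free inhibitor, the other unwashed; both assayed with [γ-32P]ATP and phosphatidylinositol, PI3P counted by scintillation.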

[3] = Growth inhibition of human HBC4 cells measured after 48 hrs by sulforhodamine B assay; type: functional; procedure, shortened: as §2
B16-F10 = assay: Antitumor activity against mouse B16-F10 cells implanted in BDF1 mouse assessed as tumor size relative to control (T/C) at 100 mg/kg, po administered daily measured after 14 days; conditions: 336 h
NCI-H460 = assay: Growth inhibition of human NCI-H460 cells measured after 48 hrs by sulforhodamine B assay; type: functional; procedure, shortened: as §2
HT-29 = assay: Growth inhibition of human HT-29 cells measured after 48 hrs by sulforhodamine B assay; type: functional; procedure, shortened: as §2
SNB-75 = assay: Growth inhibition of human SNB-75 cells measured after 48 hrs by sulforhodamine B assay; type: functional; procedure, shortened: as §2
SK-OV-3 = assay: Growth inhibition of human SK-OV-3 cells measured after 48 hrs by sulforhodamine B assay; type: functional; procedure, shortened: as §2
[4] = biological target: Ribosomal protein S6 kinase beta-1 (Homo sapiens) (UniProt P23443); assay: Inhibition of p70S6K phosphorylation at Thr-389 residue in human A549 cells measured after 3 hrs by immunoblotting analysis; type: cell-based; conditions: dose <= 2.0 µM; procedure, shortened: as §1
Sequence of Ribosomal protein S6 kinase beta-1 (Homo sapiens) (P23443 whole entry, looked up): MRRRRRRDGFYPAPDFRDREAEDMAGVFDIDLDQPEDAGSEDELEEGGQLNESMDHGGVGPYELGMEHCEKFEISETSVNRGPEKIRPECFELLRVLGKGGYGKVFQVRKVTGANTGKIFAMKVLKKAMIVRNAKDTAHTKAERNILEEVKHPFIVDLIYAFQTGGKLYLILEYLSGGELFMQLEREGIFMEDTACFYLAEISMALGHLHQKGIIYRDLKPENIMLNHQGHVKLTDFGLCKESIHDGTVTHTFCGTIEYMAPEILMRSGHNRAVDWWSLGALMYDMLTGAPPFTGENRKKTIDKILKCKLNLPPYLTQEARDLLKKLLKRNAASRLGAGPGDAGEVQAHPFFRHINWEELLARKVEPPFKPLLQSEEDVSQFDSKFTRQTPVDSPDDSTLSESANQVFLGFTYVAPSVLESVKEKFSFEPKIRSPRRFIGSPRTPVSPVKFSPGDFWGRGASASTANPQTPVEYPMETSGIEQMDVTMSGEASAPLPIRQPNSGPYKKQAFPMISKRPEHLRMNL

HCC 2998 = assay: Growth inhibition of human HCC 2998 cells measured after 48 hrs by sulforhodamine B assay; type: functional; procedure, shortened: as §2
MKN-74 = assay: Growth inhibition of human MKN74 cells measured after 48 hrs by sulforhodamine B assay; type: functional; procedure, shortened: as §2
[5] = biological target: Glycogen synthase kinase-3 beta (Homo sapiens) (UniProt P49841); assay: Inhibition of GSK-3beta phosphorylation at Ser9 residue in human A549 cells at 0.5 uM measured after 30 mins by Western blotting analysis; type: cell-based
Sequence of Glycogen synthase kinase-3 beta (Homo sapiens) (P49841 whole entry, looked up): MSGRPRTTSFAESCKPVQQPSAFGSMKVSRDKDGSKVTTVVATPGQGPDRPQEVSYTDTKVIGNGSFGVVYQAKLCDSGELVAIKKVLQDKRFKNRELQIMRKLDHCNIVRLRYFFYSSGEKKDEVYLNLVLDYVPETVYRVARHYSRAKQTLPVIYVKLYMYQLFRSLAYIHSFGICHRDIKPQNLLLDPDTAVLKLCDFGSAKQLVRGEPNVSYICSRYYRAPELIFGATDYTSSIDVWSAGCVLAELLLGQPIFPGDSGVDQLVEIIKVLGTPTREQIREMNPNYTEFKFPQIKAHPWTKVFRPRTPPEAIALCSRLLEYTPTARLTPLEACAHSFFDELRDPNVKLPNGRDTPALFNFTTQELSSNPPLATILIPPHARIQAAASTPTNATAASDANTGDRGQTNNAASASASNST

[6] = biological target: Forkhead box protein O1 (Homo sapiens) (UniProt Q12778); assay: Inhibition of FKHR phosphorylation at Thr-24 residue in human A549 cells measured after 3 hrs by immunoblotting analysis; type: cell-based; conditions: dose <= 2.0 µM; procedure, shortened: as §1
Sequence of Forkhead box protein O1 (Homo sapiens) (Q12778 whole entry): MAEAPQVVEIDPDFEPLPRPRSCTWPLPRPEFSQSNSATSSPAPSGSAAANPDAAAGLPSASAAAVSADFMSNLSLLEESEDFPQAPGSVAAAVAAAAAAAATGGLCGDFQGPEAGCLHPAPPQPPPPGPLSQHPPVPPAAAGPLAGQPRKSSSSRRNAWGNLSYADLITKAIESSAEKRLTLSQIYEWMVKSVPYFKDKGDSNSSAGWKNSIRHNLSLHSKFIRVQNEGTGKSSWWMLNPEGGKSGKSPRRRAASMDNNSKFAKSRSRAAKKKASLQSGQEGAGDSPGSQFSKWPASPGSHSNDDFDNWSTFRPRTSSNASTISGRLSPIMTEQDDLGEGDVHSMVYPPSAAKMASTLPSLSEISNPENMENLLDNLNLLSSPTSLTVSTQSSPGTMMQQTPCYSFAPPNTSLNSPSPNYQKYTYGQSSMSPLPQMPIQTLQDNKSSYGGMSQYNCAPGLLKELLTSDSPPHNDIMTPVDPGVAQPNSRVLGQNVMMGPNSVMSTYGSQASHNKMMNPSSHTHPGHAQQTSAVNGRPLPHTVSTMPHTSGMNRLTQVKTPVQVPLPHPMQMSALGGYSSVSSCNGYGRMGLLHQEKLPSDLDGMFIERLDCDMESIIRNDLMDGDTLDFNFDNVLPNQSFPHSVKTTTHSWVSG

KM12 = assay: Growth inhibition of human KM12 cells measured after 48 hrs by sulforhodamine B assay; type: functional; procedure, shortened: as §2
SNB-78 = assay: Growth inhibition of human SNB-78 cells measured after 48 hrs by sulforhodamine B assay; type: functional; procedure, shortened: as §2
MKN-28 = assay: Growth inhibition of human MKN-28 cells measured after 48 hrs by sulforhodamine B assay; type: functional; procedure, shortened: as §2
DU-145 = assay: Growth inhibition of human DU-145 cells measured after 48 hrs by sulforhodamine B assay; type: functional; procedure, shortened: as §2
PC-3 [7] = assay: Antitumor activity against human PC-3 cells xenografted in nude mouse assessed as inhibition of tumor growth at 400 mg/kg, po administered on day 0 to 13 except for day 3 and 10 measured after 14 days; type: functional, organism-based; conditions: time 14.0 day
Procedure, shortened: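 Female BALB/c-background nude mice were implanted s.c. with 3 × 3 × 3 mm tumor fragments. At 100–300 mm3 tumor volume (day 0), groups of five were randomized and dosed orally at 400 mg/kg on days 0–13, skipping days 3 and 10. Caliper volume was (L×W2)/2, relative to day 0 (RTV). T/C% on day 14 = 100 × mean treated RTV / mean control RTV.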

PC-3 [8] = assay: Growth inhibition of human PC-3 cells measured after 48 hrs by sulforhodamine B assay; type: functional; procedure, shortened: as §2
RXF 631 = assay: Growth inhibition of human RXF 631 cells measured after 48 hrs by sulforhodamine B assay; type: functional; procedure, shortened: as §2
MEF = assay: Inhibition of PI3K in platelet-derived growth factor induced mouse MEF cells assessed as reduction in PIP3 formation at 1 uM preincubated with compound for 15 mins followed by induction by immunoprecipitation based liquid scintillation spectroscopic analysis; type: cell-based
Procedure, shortened: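 Murine embryonic fibroblasts labelled 4 h at 37 °C in phosphate-free DMEM with 25 mM HEPES pH 7.4 and [32P]orthophosphate (0.1 mCi/mL); 1 μM compound for 15 min before PDGF (10 ng/mL) stimulation; PIP3 formation measured.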

MKN-1 = assay: Growth inhibition of human MKN-1 cells measured after 48 hrs by sulforhodamine B assay; type: functional; procedure, shortened: as §2
[9] = Toxicity in nude mouse xenografted with human A549 cells assessed as change in body weight at 800 mg/kg, po administered on day 0 to 13 except for day 3 and 10 measured after 28 days (reference value: 14 %); type: organism-based; conditions: in vivo, 672 h, time 28 day
NCI-H522 = assay: Growth inhibition of human NCI-H522 cells measured after 48 hrs by sulforhodamine B assay; type: functional; procedure, shortened: as §2
MCF7 = assay: Growth inhibition of human MCF7 cells measured after 48 hrs by sulforhodamine B assay; type: functional; procedure, shortened: as §2
[10] = […] toxicity in nude mouse xenografted with human A549 cells assessed as change in body weight at 800 mg/kg, po administered on day 0 to 13 except for day 3 and 10 measured after 28 days; type: organism-based; conditions: in vivo, 672 h, time 28 day
[11] = Growth inhibition of human HBC5 cells measured after 48 hrs by sulforhodamine B assay; type: functional; procedure, shortened: as §2
A549 [12] = assay: Inhibition of AKT in human A549 cells at 0.5 uM measured after 5 mins by Western blotting analysis; type: cell-based
Tuberin (Homo sapiens) = Tuberin (Homo sapiens) (UniProt P49815); assay: Inhibition of TSC-2 phosphorylation at ser-1462 residue in human A549 cells measured after 3 hrs by immunoblotting analysis; type: cell-based; conditions: dose <= 2.0 µM; procedure, shortened: as §1
Sequence of Tuberin (Homo sapiens) (P49815 whole entry): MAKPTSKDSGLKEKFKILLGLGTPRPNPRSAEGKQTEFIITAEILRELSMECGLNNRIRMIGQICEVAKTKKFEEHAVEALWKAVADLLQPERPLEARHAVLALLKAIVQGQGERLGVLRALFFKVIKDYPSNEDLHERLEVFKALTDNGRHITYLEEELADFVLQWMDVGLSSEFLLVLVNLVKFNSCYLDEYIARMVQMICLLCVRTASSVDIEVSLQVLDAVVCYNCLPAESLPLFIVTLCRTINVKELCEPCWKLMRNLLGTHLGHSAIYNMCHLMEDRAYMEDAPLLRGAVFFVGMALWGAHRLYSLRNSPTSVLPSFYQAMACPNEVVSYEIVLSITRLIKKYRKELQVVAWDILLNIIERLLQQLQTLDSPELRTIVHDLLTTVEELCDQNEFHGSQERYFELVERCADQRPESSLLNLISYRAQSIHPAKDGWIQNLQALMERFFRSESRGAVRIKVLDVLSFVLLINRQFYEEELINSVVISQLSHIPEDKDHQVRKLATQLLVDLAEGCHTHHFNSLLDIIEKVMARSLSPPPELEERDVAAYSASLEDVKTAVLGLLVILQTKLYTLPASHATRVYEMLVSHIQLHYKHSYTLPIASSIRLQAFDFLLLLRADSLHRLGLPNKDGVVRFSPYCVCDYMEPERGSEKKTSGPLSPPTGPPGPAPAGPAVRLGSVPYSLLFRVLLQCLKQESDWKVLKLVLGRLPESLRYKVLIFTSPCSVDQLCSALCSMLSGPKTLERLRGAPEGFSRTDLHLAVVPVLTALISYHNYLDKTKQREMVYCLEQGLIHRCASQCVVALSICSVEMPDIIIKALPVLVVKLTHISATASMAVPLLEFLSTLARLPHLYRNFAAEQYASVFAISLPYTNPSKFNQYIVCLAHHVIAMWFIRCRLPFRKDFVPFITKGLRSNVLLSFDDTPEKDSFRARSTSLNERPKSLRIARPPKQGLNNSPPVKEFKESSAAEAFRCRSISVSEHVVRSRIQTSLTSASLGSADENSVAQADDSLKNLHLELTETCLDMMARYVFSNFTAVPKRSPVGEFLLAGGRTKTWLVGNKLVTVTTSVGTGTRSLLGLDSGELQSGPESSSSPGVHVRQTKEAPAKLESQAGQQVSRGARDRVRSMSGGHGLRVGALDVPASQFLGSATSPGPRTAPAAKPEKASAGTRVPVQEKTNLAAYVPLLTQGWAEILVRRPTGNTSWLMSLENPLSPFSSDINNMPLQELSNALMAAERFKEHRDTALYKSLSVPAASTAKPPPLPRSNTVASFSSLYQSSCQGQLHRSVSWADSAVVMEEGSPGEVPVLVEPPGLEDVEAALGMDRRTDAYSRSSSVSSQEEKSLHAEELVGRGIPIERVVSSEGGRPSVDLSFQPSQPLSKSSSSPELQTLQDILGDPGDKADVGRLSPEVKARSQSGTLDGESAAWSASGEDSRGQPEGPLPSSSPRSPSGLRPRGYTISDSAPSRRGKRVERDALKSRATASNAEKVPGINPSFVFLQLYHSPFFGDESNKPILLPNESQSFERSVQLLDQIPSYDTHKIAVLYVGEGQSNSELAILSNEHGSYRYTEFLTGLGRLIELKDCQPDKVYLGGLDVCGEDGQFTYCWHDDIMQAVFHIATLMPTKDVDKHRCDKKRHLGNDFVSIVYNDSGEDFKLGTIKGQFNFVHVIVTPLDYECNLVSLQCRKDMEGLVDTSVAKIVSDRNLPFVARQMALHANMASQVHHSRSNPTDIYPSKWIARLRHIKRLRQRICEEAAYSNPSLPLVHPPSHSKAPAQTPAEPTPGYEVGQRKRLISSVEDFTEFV

[13] = Toxicity in nude mouse xenografted with human PC-3 cells assessed as change in body weight at 400 mg/kg, po administered on day 0 to 13 except for day 3 and 10 measured after 28 days (reference value: 17 %); type: organism-based; conditions: in vivo, 672 h, time 28 day

SMILES: FC(F)c1nc2ccccc2n1-c1nc(N2CCOCC2)nc(N2CCOCC2)n1 [ZSTK-474]
- inhibition [1]: Dose-Dependent Effect
- GI50 (DMS-114): 295 nM
- GI50 (OVCAR-5): 813 nM
- GI50 (SF-539): 347 nM
- GI50 (MDA-MB-231): 562 nM
- inhibition (A549 [2]): Active
- GI50 [3]: 240 nM
- T/C at 100 mg/kg (B16-F10): 28.5%
- GI50 (NCI-H460): 468 nM
- GI50 (HT-29): 447 nM
- GI50 (SNB-75): 45.7 nM
- GI50 (SK-OV-3): 331 nM
- inhibition [4]: Dose-Dependent Effect
- GI50 (HCC 2998): 245 nM
- GI50 (MKN-74): 617 nM
- inhibition [5]: Active
- inhibition [6]: Dose-Dependent Effect
- GI50 (KM12): 1660 nM
- GI50 (SNB-78): 55 nM
- GI50 (MKN-28): 1350 nM
- GI50 (DU-145): 912 nM
- Activity (PC-3 [7]): Active
- GI50 (PC-3 [8]): 38 nM
- GI50 (RXF 631): 724 nM
- inhibition (MEF): Active
- GI50 (MKN-1): 224 nM
- Activity [9]: Non-Toxic
- GI50 (NCI-H522): 151 nM
- GI50 (MCF7): 45.7 nM
- Activity [10]: Non-Toxic
- GI50 [11]: 28.2 nM
- inhibition (A549 [12]): inactive
- inhibition (Tuberin (Homo sapiens)): Dose-Dependent Effect
- Activity [13]: 17%
